PREPL inh – PREPL enzyme inhibitors, primary screen, biochemical, fluorescence polarization | Prolyl endopeptidase-like (Homo sapiens), Q4J6C6 | recombinant PREPL, fluorescence polarization activity-based probe | inhibition, % at 5.96 µM | 0.68% of 320,000 active | AID 2751, 2010;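 also: 0% = enzyme with DMSO and 100% = wells lacking enzyme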
LYPLA2 inh – LYPLA2 inhibitors, primary screen, counter-screen for PME1 inhibitor project, biochemical, fluorescence polarization, FP-Rh probe ABPP; recombinant LYPLA2; Acyl-protein thioesterase 2 (Homo sapiens), O95372; inhibition, % at 5.9 µM; AID 2177, 2009; 0.38% of 320,000 active;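 active = inhibition above the screen-wide mean plus 3 SD, limit set per campaign, cut at about 26% in these data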;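 also: 0% = LYPLA2 with DMSO and 100% = wells lacking LYPLA2 enzyme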
proCasp3 act – activators of human procaspase-3 D3A mutant, primary screen, biochemical, absorbance, PC-3 D3A mutant, single concentration | Caspase-3 (Homo sapiens), P42574 | recombinant procaspase-3 D3A, Ac-DEVD-pNA absorbance 405 nm | activation, % at 8.5 µM | 0.11% of 330,000 active | AID 463141, 2010;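 active = activation above the mean of all tested compounds plus 3 SD, cut at about 21% in these data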;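 also: 0% = DMSO alone and 100% = DMSO wells spiked with extra 5 µM PC-3 D3A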
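Technique: 405 nm absorbance of p-nitroaniline, reads at 0 and 120 min; Test system: Procaspase-3 D3A mutant; Incubation: 1 h enzyme-compound preincubation, then 2 h substrate reaction, 25 °C; Repeats: singlicate, each compound tested once; Benchmarks: low control DMSO wells, high control DMSO plus 5 µM PC-3 D3A.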
procasp7 counter – procaspase-7 activators, primary screen, counter-screen for procaspase-3 activator project, biochemical, absorbance, HTS, human; 0.093% of 330,000 active; activation, % at 8.5 µM; Caspase-7 (Homo sapiens), P55210; recombinant procaspase-7, Ac-DEVD-pNA absorbance 405 nm; D23A/D198A/D206A triple mutant, cannot self-cleave; scale: DMSO 0, 5 µM enzyme 100; AID 463210, 2010;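 active = percent activation above the screen-wide mean plus 3 SD, cut at about 25% in these data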
Target sequence (P55210 whole entry D23A/D198A/D206A): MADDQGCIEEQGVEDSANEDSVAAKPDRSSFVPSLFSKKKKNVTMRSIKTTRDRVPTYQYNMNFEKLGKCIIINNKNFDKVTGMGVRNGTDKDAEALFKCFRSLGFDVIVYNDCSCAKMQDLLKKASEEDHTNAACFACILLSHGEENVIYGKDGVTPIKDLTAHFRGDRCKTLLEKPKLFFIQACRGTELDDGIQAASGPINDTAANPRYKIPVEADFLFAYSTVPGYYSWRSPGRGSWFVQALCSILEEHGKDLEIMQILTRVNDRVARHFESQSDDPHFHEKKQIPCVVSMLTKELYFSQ
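System: Uncleavable procaspase-7 mutant enzyme; Amount: 2 µM procaspase-7 mutant as dispensed; Schedule: 1 h compound preincubation, 2 h substrate cleavage, 25 °C; Measured by: 405 nm absorbance of p-nitroaniline; Evaluation: percent activation from buffer-corrected 0–120 min absorbance change; Control set: low DMSO alone, high DMSO plus 5 µM PC-7.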
LYPLA1 counter – LYPLA1 inhibitors, primary screen, counter-screen for PME1 inhibitor project, biochemical, fluorescence polarization, FP-Rh probe ABPP | recombinant LYPLA1 | inhibition, % at 5.9 µM | 0.16% of 320,000 active;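 active = inhibition above the mean of all tested compounds plus 3 SD, set per campaign, cut at about 14% in these data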;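 also: inhibitors block serine hydrolase probe labeling of LYPLA1 so polarization falls; 0% = enzyme with DMSO and 100% = wells lacking LYPLA1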
Target sequence (O75608 whole entry, looked up): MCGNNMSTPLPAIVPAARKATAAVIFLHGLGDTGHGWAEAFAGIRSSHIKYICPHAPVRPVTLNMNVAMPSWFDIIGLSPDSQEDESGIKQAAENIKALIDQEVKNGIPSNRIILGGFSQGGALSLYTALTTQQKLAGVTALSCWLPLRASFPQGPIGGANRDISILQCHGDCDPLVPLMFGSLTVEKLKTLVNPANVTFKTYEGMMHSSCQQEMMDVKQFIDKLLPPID
PREPL confirm – human PREPL enzyme inhibitors, confirmation, biochemical, fluorescence polarization. AID 2803, 2010. 67% of 2,000 active. inhibition, % at 5.96 µM. recombinant PREPL, fluorescence polarization activity probe. shares compounds with PREPL inh;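 also: 0% = protein with DMSO and 100% = wells lacking protein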
Active calls of the source: *; x = not tested or not shown. Most compounds without a hit are left out; they make up all but 1.1% or so of the library. Rule as the data show it, unless noted: active = inhibition above about 43%; inactive = the rest.

SMILES | PREPL inh | LYPLA2 inh | proCasp3 act | procasp7 counter | LYPLA1 counter | PREPL confirm
COc1ccc([C@H]2CC(=O)C=C(c3cc4ccccc4s3)C2)cc1 | -13 | 6 | -2 | 7 | -4 | x
COc1cc(/C=C2\C(=N)N3N=C(S(C)(=O)=O)SC3=NC2=O)ccc1OC(=O)c1ccco1 | 61* | 5 | 8 | -2 | -1 | 85*
CCCN(CCC)C(=O)CSc1nc2n[nH]c(C)c2c(=N)n1-c1ccc(OCC)cc1 | 55* | -4 | 1 | -5 | -5 | 41
Cc1ncc(CO)c(/C=N/NC(=O)c2ccc(O)cc2)c1O | 5 | 3 | -5 | -8 | -2 | x
O=C(Cc1ccc2c(c1)OCCO2)N1CCN(S(=O)(=O)c2cccc(C(F)(F)F)c2)CC1 | 81* | -2 | -10 | -1 | -5 | 5
CC(C)OC(=O)c1cc2c(ccn2-c2ccc(F)cc2)n1CC(=O)N1CCN(C(=O)c2ccco2)CC1 | 47* | -2 | 0 | -4 | -2 | 48*
Cc1c(NCc2cc(Cl)cc(Cl)c2O)c(=O)n(-c2ccccc2)n1C | 50* | 6 | 3 | 7 | -4 | 58*
COc1cc(/C=N/n2cnnc2)ccc1OCc1ccccc1 | 46* | 1 | -3 | 0 | 0 | 42
C/C(=N/NS(=O)(=O)c1cc(C)ccc1C)c1ccncc1 | 14 | 9 | -18 | -12 | 2 | x
CCn1c(O)c(N=NC(=O)c2ccc(CSc3nncn3C)cc2)c2ccccc21 | 12 | -1 | 6 | 8 | 0 | x
C[C@H](CO)N1C[C@H](C)[C@@H](CN(C)Cc2ccncc2)Oc2c(NS(=O)(=O)c3ccc(Cl)cc3)cccc2C1=O | 48* | x | 2 | 3 | x | 45*
COc1ccc(N2CCN(C(=O)Cc3ccc(C)cc3)CC2)cc1 | 2 | -3 | -3 | 6 | 0 | x
Cc1ccc(Sc2cnn(-c3ccccc3)c(=O)c2Cl)cc1 | 46* | 1 | -6 | -8 | 7 | 38
CCOc1cc(/C=C2/C(=N)N3N=C(CC)SC3=NC2=O)ccc1OC(=O)c1ccco1 | 40 | 2 | 9 | 1 | -1 | x
COc1ccc(CNCc2ccccc2[N+](=O)[O-])cc1OC | 11 | 7 | -3 | -4 | 2 | x
CC(C)NC(=O)N(C)C[C@H]1Oc2c(cccc2N(C)C)C(=O)N([C@H](C)CO)C[C@@H]1C | 14 | x | 9 | 4 | x | x
CCN1CCN(c2cc(C)c3cc(NC(=O)CCC(=O)N4CCN(c5ccccc5)CC4)ccc3n2)CC1 | 49* | 1 | 9 | 5 | 1 | 47*
CCn1ncc(S(=O)(=O)NCc2ccccc2Cl)c1C | 21 | 5 | 8 | 5 | 3 | x
Cc1cc(C)c(-c2csc(NC(=O)C3=NN(c4ccccc4)C(=O)CC3)n2)c(C)c1 | 15 | -10 | -8 | -4 | -7 | x
Fc1ccccc1Cc1noc(CN(Cc2ccccn2)CC2CCCO2)n1 (stereo not drawn) | 51* | 3 | 3 | -2 | 1 | 8
NC(=S)NNc1cccc2cccnc12 | 62* | 1 | -18 | -35 | 2 | 27
CCc1ccc(N2CC(C(=O)N3CCCC3)CC2=O)cc1 (stereo not drawn) | 3 | 7 | -1 | 3 | -1 | x
COCCCNC(CC(=O)Nc1cc(C)cc(C)c1)C(=O)O (stereo not drawn) | -2 | 8 | -2 | 1 | 4 | x
CC(C)NC(=O)c1sc(=S)n2c1[nH]c(=O)c1ccc(C(=O)NCCc3ccc(Cl)cc3)cc12 | 70* | 20 | 2 | -13 | 4 | 80*
O=C(CNc1ccc2ccccc2c1)N/N=C/c1ccc(OC(=O)/C=C/c2ccco2)cc1 | -21 | 22 | 1 | -8 | -3 | x
SMILES | PREPL inh | LYPLA2 inh | proCasp3 act | procasp7 counter | LYPLA1 counter | PREPL confirm
COc1ccc(C(CCNCc2ccc(OC)c(OC)c2)c2ccc(F)cc2)cc1 (stereo not drawn) | 7 | -5 | 7 | -1 | -4 | x
O=C(Nc1cccc2ccccc12)NC(Cc1ccccc1)C(=O)O (stereo not drawn) | -5 | -3 | 1 | 0 | -3 | x
O=C(O)CCCn1cc(NC(=O)COc2ccccc2)cn1 | 1 | -5 | 1 | 0 | 0 | x
O=C(CCn1c(=O)[nH]c2ccsc2c1=O)N1CCN(c2cccc(Cl)c2)CC1 | 18 | 9 | 1 | -2 | 4 | x
CCN(Cc1ccccc1)c1ccc(/C=N/N=C(N)N)cc1 | 39 | 3 | -1 | -7 | 1 | x
CCc1cccc(N(C(=O)c2csnn2)C(C(=O)NC2CCCC2)c2cccnc2)c1 (stereo not drawn) | 0 | 9 | 4 | -8 | 2 | x
N#CC1=C(N)N(c2ccccc2)C(c2ccccc2)C1(C#N)C#N (stereo not drawn) | 46* | 11 | 4 | 4 | 6 | 19
COC(=O)C1=C(NC(=O)c2ccccc2C)CCS1 | 4 | 6 | 5 | -5 | 0 | x
COc1cc(/C=C2\C(=N)N3N=C(S(C)(=O)=O)SC3=NC2=O)ccc1OC(=O)c1cccs1 | 76* | 12 | 2 | -10 | -1 | 88*
